“And” between values parts separate entries of the source, which are not always exact repeats. Identical values can stand only once. Like-named read-outs stand apart in the source and are kept apart here.
Experiments:
[1] = test system: C3H/HeN mice (WT, MT1KO, MT2KO); assay: Re-entrainment; assay type: in vivo, mouse
[2] = test system: C3H/HeN mice (WT, MT1KO, MT2KO); conditions: cited from earlier work
hMT1 = hMT1 (Homo sapiens, UniProt P48039); assay: GloSensor cAMP assay; assay type: cell-based; conditions: for hMT1 Schild slope: Schild analysis, antagonism of melatonin, cAMP
hMT1, sequence (P48039 whole entry): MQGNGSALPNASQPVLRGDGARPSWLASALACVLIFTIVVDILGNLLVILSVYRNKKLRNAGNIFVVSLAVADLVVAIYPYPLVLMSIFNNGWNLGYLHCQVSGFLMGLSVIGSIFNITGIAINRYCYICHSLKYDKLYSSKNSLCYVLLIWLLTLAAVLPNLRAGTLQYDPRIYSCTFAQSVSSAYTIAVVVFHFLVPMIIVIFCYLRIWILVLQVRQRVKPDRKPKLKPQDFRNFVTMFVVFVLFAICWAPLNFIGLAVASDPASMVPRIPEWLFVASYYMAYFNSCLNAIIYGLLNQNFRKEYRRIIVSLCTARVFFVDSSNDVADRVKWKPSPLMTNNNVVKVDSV

hMT2 = target: T1, hMT2 (Homo sapiens, UniProt P49286); assay: cell-based; assay type: cell-based; conditions: for hMT2 Schild slope: Schild analysis, antagonism of melatonin
T1 sequence (P49286 1-362): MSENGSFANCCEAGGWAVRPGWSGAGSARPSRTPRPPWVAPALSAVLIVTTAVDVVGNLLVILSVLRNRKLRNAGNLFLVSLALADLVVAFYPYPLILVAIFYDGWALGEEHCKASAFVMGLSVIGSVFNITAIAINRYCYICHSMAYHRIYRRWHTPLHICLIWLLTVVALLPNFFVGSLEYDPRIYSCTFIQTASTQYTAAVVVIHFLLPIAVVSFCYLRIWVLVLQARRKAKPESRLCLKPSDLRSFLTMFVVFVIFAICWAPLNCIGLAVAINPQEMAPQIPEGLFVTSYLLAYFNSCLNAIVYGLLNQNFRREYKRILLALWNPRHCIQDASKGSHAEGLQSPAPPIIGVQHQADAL

mMT1 [3] = target: T2, mMT1 (Mus musculus, UniProt Q61184); assay: GloSensor cAMP assay; assay type: cell-based; conditions: for Emax: HEK293, read-out: mMT1 Emax
T2 sequence (Q61184 whole entry): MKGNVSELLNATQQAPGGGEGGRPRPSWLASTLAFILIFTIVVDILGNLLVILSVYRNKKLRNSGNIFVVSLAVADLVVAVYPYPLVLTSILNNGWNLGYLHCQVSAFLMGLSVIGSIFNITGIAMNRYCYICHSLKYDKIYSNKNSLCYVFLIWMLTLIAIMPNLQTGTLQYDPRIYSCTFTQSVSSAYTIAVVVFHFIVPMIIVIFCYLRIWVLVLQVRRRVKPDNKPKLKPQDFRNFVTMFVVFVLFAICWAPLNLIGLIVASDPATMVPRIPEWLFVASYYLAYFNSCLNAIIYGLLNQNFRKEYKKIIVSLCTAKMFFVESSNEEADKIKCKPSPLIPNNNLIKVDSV
In short: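 HEK293T cells in DMEM with 10% dialyzed FBS were co-transfected with a mouse MT1 or MT2 (de-Tango-ized) construct plus GloSensor DNA (8 μg each). Next day, cells were seeded at 20,000/well in DMEM with 1% dialyzed FBS for 24 h, then switched to HBSS, 20 mM HEPES pH 7.4, 0.1% BSA. Inhibition of isoproterenol-stimulated cAMP was read by luminescence.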

[4] = Plasma pharmacokinetics and brain distribution; assay type: in vivo; conditions: male, C57BL/6, mouse, iv, 2 mg/kg; for Kp at 30 min: brain and plasma; for AUC / Cmax / Vd / clearance / half-life: plasma
In short: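 Male C57BL/6 mice (nine) got a single 2 mg/kg IV dose in 5% N-methyl pyrrolidone, 5% Solutol HS-15, 90% saline. Retro-orbital blood (~60 μL, three mice per time point, light isoflurane) was taken at 0.08–24 hr and plasma stored at -70°C. Brains were collected at 0.5, 4 and 24 hr and homogenized in ice-cold PBS pH 7.4 at three times brain weight.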

mMT1 [5] = target: T2, mMT1; assay: 2-[125I]-iodomelatonin competition binding, CHO cell membranes; conditions: read-out: KD mMT1
[6] = test system: C3H/HeN mice (WT, MT1KO, MT2KO); assay: Phase shift of circadian running wheel activity onset in constant dark; assay type: in vivo; conditions: CT 10; 0.9 μg/mouse (about 0.03 mg/Kg)
[7] = hMT1 pEC50, inhibition of isoproterenol-stimulated cAMP, HEK cells, agonist
[8] = hMT2 pEC50, inhibition of isoproterenol-stimulated cAMP, HEK cells, agonist
[9] = hMT1 pEC50 (Inverse), inverse agonist, isoproterenol-stimulated cAMP, HEK cells
[10] = pEC50 MT1 (IA), inverse agonist, as summarised in PK table
[11] = hMT2 pEC50 (Inverse), inverse agonist, isoproterenol-stimulated cAMP, HEK cells
[12] = MT2 activity, none detectable up to, cAMP assay

For `COc1ccc2[nH]cc(CCNC(C)=O)c2c1` [melatonin], the effect on re-entrainment ([1]; 30 μg/mouse) is listed as “accelerates re-entrainment” and the “ED50 (phase advance)” value [2] is listed as 0.72 μg/mouse.
For `Cc1nc(-c2cccc(NCc3ccccc3Cl)c2)n[nH]1` [ZINC37781618], the EC50 (hMT1; hMT1 pEC50 (inactive analog), tested at concentrations up to 30μM) was greater than 31600 nM and the EC50 (hMT2; hMT2 pEC50 (inactive analog), tested at concentrations up to 30μM) was greater than 31600 nM.
`CN(Cc1ccncc1)c1ccnc(Cl)c1` [ZINC223593565] gave an Emax (hMT1; HEK293, read-out: hMT1 % Emax) of 86%, an EC50 (hMT1; [7]) of 398 nM and an Emax (hMT2; HEK293, read-out: hMT2 % Emax) of 58%. The EC50 (hMT2; [8]) was 355 nM.
In the case of `Cc1cc(=O)n2ccn(CCc3ccc4c(c3)OC(F)(F)O4)c2n1` [ZINC664088238], the EC50 (hMT1; [7]) is reported as greater than 10000 nM.
With `CC(C)c1ccc(CNc2cccc(-c3nnc[nH]3)c2)cc1` [ZINC157673384] the Kb (hMT1) was 12.6 nM, the Emax (hMT1; HEK293, read-out: hMT1 % Emax (Inverse)) was 47% and the Emax (hMT1; HEK293, read-out: hMT1 Emax) was -47 ± 12%. For the same molecule, the “hMT1 Schild slope” value (hMT1) was 0.80 ± 0.04, the EC50 (hMT1; [9]) was 20.9 nM and the EC50 (hMT1; [10]) was 20 nM. For the same molecule, the Kb (hMT2) was 200 nM, the Emax (hMT2; HEK293, read-out: hMT2 % Emax (Inverse)) was 153% and the Emax (hMT2; HEK293, read-out: hMT2 Emax) was -153 ± 14%. For the same molecule, the “hMT2 Schild slope” value (hMT2; cAMP) was 1.0 ± 0.1, the EC50 (hMT2; [11]) was 661 nM and the EC50 (hMT2; pEC50 MT2 (IA), inverse agonist, as summarised in PK table) was 631 nM. For the same molecule, the EC50 (mMT1 [3]) was 100 nM, the Emax (mMT1 [3]) was -49 ± 3% and the Kp at 30 min [4] was 1.43. It also gave an AUC [4] of 564 ng·h/mL, a Cmax [4] of 1300 ng/mL and a Vd [4] of 1.38 L/kg. The clearance [4] was 58.5 mL/min/kg and the half-life [4] was 19.2 min.
`COc1ccc(CN(C)C(=O)c2cccc(OC(F)F)c2)cc1O` [ZINC353044322] showed an EC50 (hMT2; [12]) greater than 30000 nM.
In the case of `COc1ccc(Br)c(CNc2cccnc2)c1` [ZINC128734226], the EC50 (hMT1; [7]) is reported as 158 nM, the EC50 (hMT2; [8]) is reported as 6.31 nM and the Kp at 30 min [4] is reported as 1.58. For the same molecule, the AUC [4] was 282 ng·h/mL, the Cmax [4] was 1920 ng/mL and the Vd [4] was 1.11 L/kg. It also gave a clearance [4] of 118 mL/min/kg and a half-life [4] of 17.4 min.
In the case of `COC(=O)c1ccc(CSc2nnc(C3CC3)[nH]2)s1` [ZINC159050207], the Emax (hMT1; HEK293, read-out: hMT1 % Emax) is reported as 99%, the EC50 (hMT1; [7]) is reported as 1 nM and the Emax (hMT2; HEK293, read-out: hMT2 % Emax) is reported as 83%. It also gave an EC50 (hMT2; [8]) of 2 nM.
For `COc1ccc2[nH]c(I)c(CCNC(C)=O)c2c1` [2-[^125I]-iodomelatonin, 2-[^125I]-Iodomelatonin], the Kd (mMT1 [5]; GTP buffer) was 0.201 nM and the Kd (mMT1 [5]; control buffer) was 0.087 nM.
For `Clc1ccc(CNc2cccc(-c3nnc[nH]3)c2)c(Br)c1` [ZINC555417447], the “hMT1 Schild slope” value (hMT1) was 0.98 ± 0.03, the EC50 (hMT1; [9]) was 40.7 nM and 39.8 nM and the EC50 (hMT1; [10]) was 39.8 nM. The “hMT2 Schild slope” value (hMT2; cAMP) was 1.3 ± 0.4, the EC50 (hMT2; [11]) was 2000 nM and the EC50 (mMT1 [3]) was 63.1 nM. For the same molecule, the Emax (mMT1 [3]) was -56 ± 5%, the “advance of the onset of activity” value [6] was “approximately 1 hour” and the Kp at 30 min [4] was 3.03. The AUC [4] was 494 ng·h/mL, the Cmax [4] was 1950 ng/mL and the Vd [4] was 1.11 L/kg. The clearance [4] was 67.1 mL/min/kg and the half-life [4] was 16.2 min.
For `CC(=O)NCCc1c(Cc2ccccc2)[nH]c2ccccc12` [luzindole], the effect on re-entrainment ([1]; 300 μg/mouse) was “decelerates re-entrainment”.
`COc1cccc2c1CCN(C(=O)c1ccc(F)nc1)C2` [ZINC182731037] showed an EC50 (hMT2; [12]) greater than 30000 nM.
With `COc1ccc(CN(C(=O)c2ccccc2F)c2ccncc2)cc1` [ZINC151192780] the “selectivity for MT2 over MT1” value (hMT2; cAMP) was 89 fold.
For `COc1ccc(CN(C(=O)[C@H]2C[C@@H]2C)c2ccncc2)cc1` [ZINC151209032], the Emax (hMT1; HEK293, read-out: hMT1 % Emax) was 88%, the EC50 (hMT1; [7]) was 2000 nM and the “melatonin receptor type selectivity (grouping)” value (hMT1; hMT1 versus hMT2, cAMP assays) was “MT1-selective”.
In the case of `COc1ccc(CN(C(=O)c2scc(C)c2Cl)c2ccncc2)cc1` [ZINC485552623], the EC50 (hMT1; [7]) is reported as greater than 10000 nM.

— PMC7134359 (Nature, 2020)
